Activity calls are given as the source filed them. The calls are words filed in the database; no cut-off is given here.
Assays:
[1] = Antitumor activity against mouse LCC cells allografted in mouse assessed as host median survival time at 25 mg/kg/day, ip administered as gum acacia suspension on days 1 to 9 relative to control; format: functional, Lewis lung carcinoma; details: route intraperitoneal
Summary of the method: (§1)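 Tumored mice got the compound intraperitoneally as a gum acacia suspension once daily on days 1-9 (nine injections), with doses in (mg/kg)/day. Read-out was T/C, the median survival time of treated over control animals as a percentage. Dose-response assays were generally run in duplicate, and the highest T/C per assay is reported with its dose.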

L1210 = test: Growth inhibition of mouse L1210 cells at 0.14 umol/ml after 23 to 46 hrs by coulter counter analysis; format: functional, cell-based
Summary of the method: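 L1210 cells grown in RPMI 1630 with 16.7% heat-inactivated fetal calf serum and gentamicin 40 µg/mL. Exponentially growing cells were washed and seeded at 1 × 10^5 cells/mL. Drug was added in Me2SO to a final 1.39 ± 0.17 × 10^-7 mol/mL with continuous exposure at 37 °C. Coulter counts at 23 and 46 h gave percent inhibition versus untreated control.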

P388 [2] = test: Antitumor activity against mouse P388 cells allografted in mouse assessed as host median survival time at 50 mg/kg/day, ip administered as gum acacia suspension on days 1 to 9 relative to control; format: functional; details: route intraperitoneal; summary of the method: as §1
P388 [3] = test: Antitumor activity against mouse P388 cells allografted in mouse assessed as host median survival time at 25 mg/kg/day, ip administered as gum acacia suspension on days 1 to 9 relative to control; format: functional; details: route intraperitoneal; summary of the method: as §1
[4] = Antitumor activity against mouse LCC cells allografted in mouse assessed as host median survival time at 50 mg/kg/day, ip administered as gum acacia suspension on days 1 to 9 relative to control; format: functional, Lewis lung carcinoma; details: route intraperitoneal; summary of the method: as §1
[5] = Octanol-water partition coefficient, log P of the compound by high-performance liquid chromatography; format: physicochemical
[6] = Antitumor activity against mouse LCC cells allografted in mouse assessed as host median survival time at 100 mg/kg/day, ip administered as gum acacia suspension on days 1 to 9 relative to control; format: functional, Lewis lung carcinoma; details: route intraperitoneal; summary of the method: as §1
P388 [7] = test: Antitumor activity against mouse P388 cells allografted in mouse assessed as host median survival time at 12 mg/kg/day, ip administered as gum acacia suspension on days 1 to 9 relative to control; format: functional; details: route intraperitoneal; summary of the method: as §1
P388 [8] = test: Antitumor activity against mouse P388 cells allografted in mouse assessed as host median survival time at 200 mg/kg/day, ip administered as gum acacia suspension on days 1 to 9 relative to control; format: functional; details: route intraperitoneal; summary of the method: as §1
P388 [9] = test: Antitumor activity against mouse P388 cells allografted in mouse assessed as host median survival time at 6 mg/kg/day, ip administered as gum acacia suspension on days 1 to 9 relative to control; format: functional; details: route intraperitoneal; summary of the method: as §1
[10] = Antitumor activity against mouse LCC cells allografted in mouse assessed as host median survival time at 6 mg/kg/day, ip administered as gum acacia suspension on days 1 to 9 relative to control; format: functional, Lewis lung carcinoma; details: route intraperitoneal; summary of the method: as §1
[11] = Antitumor activity against mouse LCC cells allografted in mouse assessed as host median survival time at 12 mg/kg/day, ip administered as gum acacia suspension on days 1 to 9 relative to control; format: functional, Lewis lung carcinoma; details: route intraperitoneal; summary of the method: as §1
[12] = Antitumor activity against mouse LCC cells allografted in mouse assessed as host median survival time at 200 mg/kg/day, ip administered as gum acacia suspension on days 1 to 9 relative to control; format: functional, Lewis lung carcinoma; details: route intraperitoneal; summary of the method: as §1
P388 [13] = test: Antitumor activity against mouse P388 cells allografted in mouse assessed as host median survival time at 100 mg/kg/day, ip administered as gum acacia suspension on days 1 to 9 relative to control; format: functional; details: route intraperitoneal; summary of the method: as §1
[14] = Solubility of the compound in ethanol at 25 degC measured per 100 ml; format: physicochemical
[15] = Solubility of the compound in water at 25 degC measured per 100 ml; format: physicochemical; details: buffer
[16] = Antineoplastic activity against mouse LCC cells allografted in mouse assessed as increase in host life span at 20 to 200 mg/kg relative to control; format: functional, Lewis lung carcinoma; details: dose mg/kg 20-200
[17] = Antitumor activity against mouse LCC cells allografted in mouse assessed as host median survival time at 3 mg/kg/day, ip administered as gum acacia suspension on days 1 to 9 relative to control; format: functional, Lewis lung carcinoma; details: route intraperitoneal; summary of the method: as §1

For `COC12CC(O)=C(C(C)=O)C(=O)C1(C)c1c(O)c(C)c(O)c(C(C)=O)c1O2` (mixture of isomers), the T/C [1] was 122%, the “growth inhibition (GI)” value (L1210) was “Active” and the T/C (P388 [2]) was 122%. It also gave a T/C (P388 [3]) of 128%, a T/C [4] of 106% and a logP [5] of 2.3.
For `C=C1c2c(O)c(C)c(O)c(C(C)=O)c2OC12C=C(C(=O)O)C(=O)C2` (configuration not stated), the T/C [6] was 109%, the T/C (P388 [7]) was 112% and the T/C (P388 [3]) was 108%. The T/C [4] was 127% and the logP [5] was 1.3.
With `CC(=O)c1c(O)c(C)c(O)c2c1OC1=Cc3c(c(C)nn3-c3ccccc3)C(=O)C12C` (configuration not stated) the T/C [1] was 111%, the “growth inhibition (GI)” value (L1210) was “Active” and the T/C (P388 [8]) was 110%. The T/C [6] was 108%, the T/C (P388 [9]) was 122% and the logP [5] was 3.2.
In the case of `CC(=O)Oc1c(C)c(O)c(C(C)=O)c2c1C1(C)C(=O)C(C(C)=O)=C(O)C=C1O2` (configuration not stated), the T/C [1] is reported as 118%, the “growth inhibition (GI)” value (L1210) is reported as “Active” and the T/C (P388 [8]) is reported as 113%. For the same compound, the T/C [4] was 112% and the logP [5] was 2.7.
Work on `CC(=O)C1=C(O)C=C2Oc3c(C(C)=O)c(O[C@@H]4O[C@H](CO)[C@@H](O)[C@H](O)[C@H]4O)c(C)c(O)c3C2(C)C1=O` (some centres not stated) yielded a T/C (P388 [2]) of 108%, a T/C (P388 [3]) of 102% and a logP [5] of 0.56.
`CC(=O)c1c(O[C@@H]2O[C@H](CO)[C@@H](O)[C@H](O)[C@H]2O)c(C)c(O)c2c1OC1=CC(=O)/C(=C(/C)N)C(=O)C12C` (some centres not stated) gave a T/C (P388 [7]) of 104% and a T/C (P388 [3]) of 108%.
With `CC(=O)c1c(O)c(C)c(O)c2c1OC1=CC(=O)/C(=C(\C)N)C(=O)C12C` (configuration not stated) the “growth inhibition (GI)” value (L1210) was “Active”, the T/C [10] was 110% and the T/C [4] was 111%. It also gave a T/C (P388 [9]) of 107% and a logP [5] of 3.2.
For `CC(=O)c1c(O)c(C)c(O)c2c1OC1=Cc3c(c(C)nn3C)C(=O)C12C` (configuration not stated), the “growth inhibition (GI)” value (L1210) was “Active”, the T/C [11] was 103% and the T/C (P388 [2]) was 118%. For the same compound, the T/C [12] was 112% and the logP [5] was 2.8.
In the case of `CC(=O)Oc1c(C)c(OC(C)=O)c2c(c1C(C)=O)OC1=CC(O)=C(C(C)=O)C(=O)C12C` (configuration not stated), the “growth inhibition (GI)” value (L1210) is reported as “Active”, the T/C (P388 [8]) is reported as 144% and the T/C [11] is reported as 117%. The T/C [10] was 111%, the T/C (P388 [9]) was 115% and the logP [5] was 2.5.
In the case of `CC(=O)C1=C(O)CC2Oc3c(C(C)=O)c(O)c(C)c(O)c3C2(C)C1=O` (configuration not stated), the “growth inhibition (GI)” value (L1210) is reported as “Active”, the T/C [11] is reported as 107% and the T/C (P388 [13]) is reported as 128%. The T/C (P388 [3]) was 118%, the T/C [4] was 107% and the logP [5] was 2.4.
For `CC(=O)C1=C(O)C=C2Oc3c(C(C)=O)c(O)c(C)c(O)c3[C@]2(C)C1=O` [(-)-USNIC ACID], the solubility [14] was 20 mg, the “growth inhibition (GI)” value (L1210) was “Active” and the solubility [15] was < 10 mg. The T/C (P388 [13]) was 141%, the Activity [16] was 35% and the logP [5] was 2.88.
With `COC12CC(O)=C(C(C)=O)C(=O)C1(C)c1c(OC(C)=O)c(C)c(O)c(C(C)=O)c1O2` (mixture of isomers) the “growth inhibition (GI)” value (L1210) was “Active”, the T/C (P388 [13]) was 124% and the T/C (P388 [3]) was 106%. For the same compound, the T/C [4] was 108% and the logP [5] was 2.6.
In the case of `CC(=O)c1c(O)c(C)c(O)c2c1OC1=CC(=O)c3c(C)noc3C12C` (configuration not stated), the “growth inhibition (GI)” value (L1210) is reported as “Active”, the T/C [11] is reported as 117% and the T/C (P388 [13]) is reported as 114%. It also gave a T/C [10] of 112%.
In the case of `CC(=O)Oc1c(C)c(OC(C)=O)c2c(c1C(C)=O)OC1CC(=O)C(C(C)=O)=C(O)C21C` (mixture of isomers), the “growth inhibition (GI)” value (L1210) is reported as “Active”, the T/C (P388 [2]) is reported as 112% and the T/C [17] is reported as 104%. For the same compound, the T/C (P388 [3]) was 108%, the T/C [4] was 114% and the logP [5] was 2.3.
`CC(=O)c1c(O)c(C)c(O)c2c1OC1=Cc3onc(C)c3C(=O)C12C` (configuration not stated) showed a T/C (P388 [13]) of 104% and a T/C [4] of 111%.

— ChEMBL document CHEMBL3244360, “Usnic acid derivatives as potential antineoplastic agents” (J Med Chem, 1979)
